Data published in ChEMBL document CHEMBL5376013, “Design, synthesis and biological evaluation of novel morpholinopyrimidine-5-carbonitrile derivatives as dual PI3K/mTOR inhibitors” (RSC Med Chem, 2024).

Tests used:
Assay type in all cases: functional
Conditions in all cases: read-out: GI
[1] = system: SF-295; experiment: Antitumor activity against human SF-295 cells assessed as growth inhibition at 10 uM relative to control
Outline: (§1)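 After drug addition, plates were incubated 48 h at 37 °C under 5% CO2. Adherent cells were fixed with cold TCA (10% final, 60 min, 4 °C) and suspension cells with 16% final TCA. Staining used 0.4% SRB in 1% acetic acid, solubilized in 10 mM trizma, read at A515. Percent growth was calculated from time-zero, control and treated absorbances.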

[2] = system: ACHN; experiment: Antitumor activity against human ACHN cells assessed as growth inhibition at 10 uM relative to control; outline: as §1
[3] = system: EKVX; experiment: Antitumor activity against human EKVX cells assessed as growth inhibition at 10 uM relative to control; outline: as §1
[4] = system: SK-OV-3; experiment: Antitumor activity against human SK-OV-3 cells assessed as growth inhibition at 10 uM relative to control
Outline: (§2)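 Drug exposure 48 h at 37 °C, 5% CO2. Adherent cells fixed with cold TCA (10% final), suspension cells with TCA (16% final). Stained with 0.4% SRB in 1% acetic acid, dissolved in 10 mM Tris, A515. Growth relative to time-zero and untreated control.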

[5] = system: SW-620; experiment: Antitumor activity against human SW-620 cells assessed as growth inhibition at 10 uM relative to control; outline: as §2
[6] = system: SK-MEL-2; experiment: Antitumor activity against human SK-MEL-2 cells assessed as growth inhibition at 10 uM relative to control; outline: as §1
[7] = system: UACC-62; experiment: Antitumor activity against human UACC-62 cells assessed as growth inhibition at 10 uM relative to control; outline: as §2
[8] = system: CAKI-1; experiment: Antitumor activity against human CAKI-1 cells assessed as growth inhibition at 10 uM relative to control; outline: as §1
[9] = system: OVCAR-8; experiment: Antitumor activity against human OVCAR-8 cells assessed as growth inhibition at 10 uM relative to control; outline: as §1
[10] = system: NCI-H322M; experiment: Antitumor activity against human NCI-H322M cells assessed as growth inhibition at 10 uM relative to control; outline: as §1
[11] = system: UO-31; experiment: Antitumor activity against human UO-31 cells assessed as growth inhibition at 10 uM relative to control; outline: as §2
[12] = system: M14; experiment: Antitumor activity against human M14 cells assessed as growth inhibition at 10 uM relative to control; outline: as §1
[13] = system: HL-60; experiment: Antitumor activity against human HL-60 cells assessed as growth inhibition at 10 uM relative to control; outline: as §1
[14] = system: T47D; experiment: Antitumor activity against human T47D cells assessed as growth inhibition at 10 uM relative to control; outline: as §2
[15] = system: MOLT-4; experiment: Antitumor activity against human MOLT-4 cells assessed as growth inhibition at 10 uM relative to control; outline: as §1
[16] = system: SN12C; experiment: Antitumor activity against human SN12C cells assessed as growth inhibition at 10 uM relative to control; outline: as §2
[17] = system: LOX IMVI; experiment: Antitumor activity against human LOX IMVI cells assessed as growth inhibition at 10 uM relative to control; outline: as §1
[18] = system: HOP-92; experiment: Antitumor activity against human HOP-92 cells assessed as growth inhibition at 10 uM relative to control; outline: as §1
[19] = system: RXF 393; experiment: Antitumor activity against human RXF 393 cells assessed as growth inhibition at 10 uM relative to control; outline: as §1
[20] = system: MDA-MB-468; experiment: Antitumor activity against human MDA-MB-468 cells assessed as growth inhibition at 10 uM relative to control; outline: as §1
[21] = system: PC-3; experiment: Antitumor activity against human PC-3 cells assessed as growth inhibition at 10 uM relative to control; outline: as §1
[22] = system: SF-539; experiment: Antitumor activity against human SF-539 cells assessed as growth inhibition at 10 uM relative to control; outline: as §1
[23] = system: HCT-15; experiment: Antitumor activity against human HCT-15 cells assessed as growth inhibition at 10 uM relative to control; outline: as §1
[24] = system: SF-268; experiment: Antitumor activity against human SF-268 cells assessed as growth inhibition at 10 uM relative to control; outline: as §1
[25] = system: 786-0; experiment: Antitumor activity against human 786-0 cells assessed as growth inhibition at 10 uM relative to control; outline: as §1
[26] = system: MDA-MB-435; experiment: Antitumor activity against human MDA-MB-435 cells assessed as growth inhibition at 10 uM relative to control; outline: as §1
[27] = system: NCI-H226; experiment: Antitumor activity against human NCI-H226 cells assessed as growth inhibition at 10 uM relative to control; outline: as §1
[28] = system: NCI-H460; experiment: Antitumor activity against human NCI-H460 cells assessed as growth inhibition at 10 uM relative to control; outline: as §1
[29] = system: HOP-62; experiment: Antitumor activity against human HOP-62 cells assessed as growth inhibition at 10 uM relative to control; outline: as §1
[30] = system: SNB-75; experiment: Antitumor activity against human SNB-75 cells assessed as growth inhibition at 10 uM relative to control; outline: as §2
[31] = system: A498; experiment: Antitumor activity against human A498 cells assessed as growth inhibition at 10 uM relative to control; outline: as §1
[32] = system: OVCAR-3; experiment: Antitumor activity against human OVCAR-3 cells assessed as growth inhibition at 10 uM relative to control; outline: as §1
[33] = system: DU-145; experiment: Antitumor activity against human DU-145 cells assessed as growth inhibition at 10 uM relative to control; outline: as §1
[34] = system: HT-29; experiment: Antitumor activity against human HT-29 cells assessed as growth inhibition at 10 uM relative to control; outline: as §1
[35] = system: NCI-H522; experiment: Antitumor activity against human NCI-H522 cells assessed as growth inhibition at 10 uM relative to control; outline: as §1
[36] = system: HCT-116; experiment: Antitumor activity against human HCT-116 cells assessed as growth inhibition at 10 uM relative to control; outline: as §1
[37] = system: COLO 205; experiment: Antitumor activity against human COLO 205 cells assessed as growth inhibition at 10 uM relative to control; outline: as §1
[38] = system: UACC-257; experiment: Antitumor activity against human UACC-257 cells assessed as growth inhibition at 10 uM relative to control; outline: as §2
[39] = system: SK-MEL-28; experiment: Antitumor activity against human SK-MEL-28 cells assessed as growth inhibition at 10 uM relative to control; outline: as §2
[40] = system: U-251; experiment: Antitumor activity against human U-251 cells assessed as growth inhibition at 10 uM relative to control; outline: as §2
[41] = system: IGROV-1; experiment: Antitumor activity against human IGROV-1 cells assessed as growth inhibition at 10 uM relative to control; outline: as §1
[42] = system: BT-549; experiment: Antitumor activity against human BT-549 cells assessed as growth inhibition at 10 uM relative to control; outline: as §1
[43] = system: MDA-MB-231; experiment: Antitumor activity against human MDA-MB-231 cells assessed as growth inhibition at 10 uM relative to control; outline: as §1
[44] = system: SK-MEL-5; experiment: Antitumor activity against human SK-MEL-5 cells assessed as growth inhibition at 10 uM relative to control; outline: as §2
[45] = system: KM12; experiment: Antitumor activity against human KM12 cells assessed as growth inhibition at 10 uM relative to control; outline: as §1
[46] = system: OVCAR-4; experiment: Antitumor activity against human OVCAR-4 cells assessed as growth inhibition at 10 uM relative to control; outline: as §1

Measured: inhibition of growth at 10 µM

N#Cc1c(-c2ccc(Cl)cc2)nc(N2NC(=O)CC2=N)nc1N1CCOCC1
13.6%: [35]
86.2%: [7]
24.6%: [11]
24.3%: [30]
34.3%: [31]
12.6%: [18]
< 1%: all other assays above
